From paper PMC4201343 (ACS Chemical Biology, 2014)
Structures can show the parent of a compound that is named as a salt. Where two headings read alike, the source gives them in different places.

Assays:
HCV NS3h = molecular target: T1, HCV NS3h (Hepatitis C virus genotype 1b, UniProt Q9WMX2); assay: FP-based binding assay, NS3h displacement from Cy5-dT15 DNA; design: species or system hepatitis C virus genotype 1b (con1); settings: for NS3h (% I): percent inhibition of NS3h binding to Cy5-dT15: 100 μM of each compound; for ability to inhibit HCV helicase binding to DNA (in words): compared with ebselen; for inhibition at 100 µM: read-out: NS3h (% I): percent inhibition of NS3h binding to Cy5-dT15, 100 μM of each compound
T1 sequence (Q9WMX2 1190-1657 limits assumed): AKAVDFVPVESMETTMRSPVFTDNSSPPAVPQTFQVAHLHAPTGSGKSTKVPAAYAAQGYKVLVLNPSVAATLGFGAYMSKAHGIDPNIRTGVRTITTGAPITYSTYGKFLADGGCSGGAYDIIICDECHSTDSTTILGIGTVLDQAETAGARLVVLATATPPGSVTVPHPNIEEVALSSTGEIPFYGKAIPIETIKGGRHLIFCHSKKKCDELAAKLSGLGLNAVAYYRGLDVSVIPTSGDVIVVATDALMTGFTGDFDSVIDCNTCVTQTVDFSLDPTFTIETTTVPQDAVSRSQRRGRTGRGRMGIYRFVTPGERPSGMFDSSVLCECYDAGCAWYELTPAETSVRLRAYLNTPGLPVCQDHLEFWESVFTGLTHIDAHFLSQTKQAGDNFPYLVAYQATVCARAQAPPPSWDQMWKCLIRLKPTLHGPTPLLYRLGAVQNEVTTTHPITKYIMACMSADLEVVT
Outline: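 Fluorescence polarization with Cy5-dT15 and NS3h: excitation 635 nm; parallel and perpendicular emission read at 667 nm; G-factor taken from probe-only wells. % inhibition normalized to DMSO-only (negative) and 200 nM dT20 or 100 μM primuline (positive) controls. Single-point tests at 100 μM. IC50 is the concentration displacing 50% of NS3h from DNA. Reversibility: 10 μM NS3h preincubated 1 h with test compound, then diluted 100–100 000-fold into Cy5-dT15 and compared with untreated controls.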

E. coli SSB = E. coli SSB (Escherichia coli, UniProt P0AGE0); assay: FP-based binding assay with SSB in place of NS3h; settings: for inhibition at 100 µM: read-out: SSB (% I): percent inhibition of SSB binding to Cy5-dT15; for SSB (% I): percent inhibition of SSB binding to Cy5-dT15: 100 μM of each compound; for SSB binding inhibition relative to NS3h binding inhibition: 100 μM
Outline: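 Fluorescence polarisation assay with E. coli SSB in place of NS3h, using Cy5-dT15 (or Cy5-rU15 for titrations). Screen compounds were pin-transferred to 100 μM final, 1% DMSO. Excitation 635 nm, emission 667 nm; G-factor from probe-only wells. Percent inhibition was normalised to DMSO and to unlabeled dT20 or 100 μM primuline controls.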

[1] = tested on: HCV genotype 2a isolate (JFH1); settings: 20 μM of each compound; ref Gastaminza et al.[9]; cited from earlier work
[2] = tested on: HCV Con1/1b Rluc subgenomic replicon in Huh-7.5 cells; assay: HCV subgenomic replicon assay; assay type: cell-based, hepatitis C virus genotype 1b; settings: for antiviral potency relative to ebsulfur/ebselen (times more potent): replicon; for therapeutic index (CC50/EC50): replicon EC50 and Huh7.5 CC50
Outline: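 Huh-7.5 cells carrying a stable genotype 1b Con1 Renilla luciferase subgenomic replicon (kept in 0.25 mg/mL Geneticin) were seeded at 10 × 10^3 per well. Two-fold compound series, 0.5% final DMSO, 3 days at 37 °C, 5% CO2. Washed cells were lysed and Renilla luminescence read. EC50 is the concentration halving Rluc; CC50 comes from a parallel CellTiter-Glo viability run; three independent titrations.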

SSB = SSB (Escherichia coli, UniProt P0AGE0 1-178); assay: fluorescence polarization
NS3h_1b(con1) [3] = molecular target: T2, NS3h_1b(con1) (Hepatitis C virus genotype 1b, con1 …, UniProt Q9WMX2 1190-1657); assay: fluorescence polarization
NS3h_2a(JFH1) = NS3h_2a(JFH1) (Hepatitis C virus genotype 2a, JFH1, UniProt Q99IB8 1194-1661); assay: fluorescence polarization
NS3h_1b(con1) [4] = molecular target: T2, NS3h_1b(con1); assay: fluorescence polarization; remark: listed apart in the source
NS3h_1b(con1) [5] = molecular target: T2, NS3h_1b(con1); assay: fluorescence polarization; remark: listed apart in the source

Sequence of E. coli SSB (P0AGE0 2-178 limits assumed): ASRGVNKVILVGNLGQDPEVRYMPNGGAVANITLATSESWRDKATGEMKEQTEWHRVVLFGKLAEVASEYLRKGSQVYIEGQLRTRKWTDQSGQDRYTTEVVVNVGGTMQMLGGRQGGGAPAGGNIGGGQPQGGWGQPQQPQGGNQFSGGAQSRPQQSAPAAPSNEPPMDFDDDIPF
Sequence of SSB (P0AGE0 whole entry): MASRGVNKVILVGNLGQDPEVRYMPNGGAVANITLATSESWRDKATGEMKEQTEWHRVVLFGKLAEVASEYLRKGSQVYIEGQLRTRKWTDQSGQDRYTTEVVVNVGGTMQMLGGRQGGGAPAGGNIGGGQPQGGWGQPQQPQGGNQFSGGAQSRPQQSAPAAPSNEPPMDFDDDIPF
Sequence of NS3h_2a(JFH1) (Q99IB8 1194-1661): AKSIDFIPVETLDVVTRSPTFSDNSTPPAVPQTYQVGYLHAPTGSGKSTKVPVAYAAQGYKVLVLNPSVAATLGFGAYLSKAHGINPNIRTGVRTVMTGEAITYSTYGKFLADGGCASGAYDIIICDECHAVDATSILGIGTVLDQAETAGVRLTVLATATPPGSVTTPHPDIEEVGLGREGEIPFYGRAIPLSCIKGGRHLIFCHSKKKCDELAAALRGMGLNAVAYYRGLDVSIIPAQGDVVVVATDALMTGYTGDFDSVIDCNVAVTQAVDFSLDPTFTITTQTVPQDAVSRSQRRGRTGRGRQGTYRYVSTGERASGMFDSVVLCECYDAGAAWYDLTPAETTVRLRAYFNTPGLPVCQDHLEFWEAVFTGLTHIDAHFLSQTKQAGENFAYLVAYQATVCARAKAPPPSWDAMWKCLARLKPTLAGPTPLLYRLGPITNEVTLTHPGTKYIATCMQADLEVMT

O=C1c2c(O)ccc(O)c2C(=O)c2c(NCCNCCO)ccc(NCCNCCO)c21 [Mitoxantrone]
NS3h (% I): percent inhibition of NS3h binding to Cy5-dT15 (HCV NS3h; 100 µM): 125%
NS3h (% I): percent inhibition of NS3h binding to Cy5-dT15 (HCV NS3h; listed as mitoxantrone, 100 µM): more than 50%
inhibition at 100 µM (E. coli SSB): 121%

Cn1c2ccccc2c(=O)n1-c1ccccc1 [compound 15, 1-Methyl-2-phenyl-1H-indazol-3(2H)-one]
ability to inhibit HCV helicase binding to DNA (in words) (HCV NS3h): complete loss of activity

O=C(CCn1sc2ccccc2c1=O)Nc1ccccc1 [compound 13, 3-(3-Oxobenzo[d]isothiazol-2(3H)-yl)-N-phenylpropanamide]
decrease in the ability to inhibit HCV helicase (longer linker) (HCV NS3h; relative to peptide-linker analogues): 10 fold

COc1cccc2c1C(=O)c1c(O)c3c(c(O)c1C2=O)C[C@@](O)(C(=O)CO)C[C@@H]3O[C@H]1C[C@H](N)[C@H](O)[C@H](C)O1 [Doxorubicin Hydrochloride]
inhibition at 100 µM (HCV NS3h): 8%
inhibition at 100 µM (E. coli SSB): 90%
HCV (% I): percent inhibition of HCV replication in cells [1]: 100%

CCCCCCCCCOc1ccc2[nH]cc(CCN)c2c1 [5-Nonyloxy-tryptamine]
inhibition at 100 µM (HCV NS3h): -8%
inhibition at 100 µM (E. coli SSB): 67%
HCV (% I): percent inhibition of HCV replication in cells [1]: 100%

CN(C)[C@@H]1C(O)=C(C(=O)NCN2CCCC2)C(=O)[C@@]2(O)C(O)=C3C(=O)c4c(O)cccc4[C@@](C)(O)[C@H]3C[C@@H]12 [Rolitetracycline]
inhibition at 100 µM (HCV NS3h): -4%
inhibition at 100 µM (E. coli SSB): 45%
HCV (% I): percent inhibition of HCV replication in cells [1]: <0%

O=c1cc(-c2ccccc2)sn1-c1ccccc1 [compound 14, 2,5-Diphenylisothiazol-3(2H)-one]
ability to inhibit HCV helicase binding to DNA (in words) (HCV NS3h): complete loss of activity

Cl.NC1CCN(c2cccc(Cl)n2)CC1 [SR 57227A]
NS3h (% I): percent inhibition of NS3h binding to Cy5-dT15 (HCV NS3h): –1%
SSB (% I): percent inhibition of SSB binding to Cy5-dT15 (E. coli SSB): 133%
HCV (% I): percent inhibition of HCV replication in cells [1]: 12%

C=CC1=C(C(=O)O)N2C(=O)[C@@H](NC(=O)C(=NO)c3csc(N)n3)[C@H]2SC1 [Spectrum 001824]
NS3h (% I): percent inhibition of NS3h binding to Cy5-dT15 (HCV NS3h): 11%
SSB (% I): percent inhibition of SSB binding to Cy5-dT15 (E. coli SSB): 96%
HCV (% I): percent inhibition of HCV replication in cells [1]: 5.8%

O=c1c2cc(F)c(F)cc2sn1-c1ccccc1 [compound 2, 5,6-Difluoro-2-phenylbenzo[d]isothiazol-3(2H)-one]
antiviral potency relative to ebsulfur/ebselen (times more potent) [2]: ~10 times
therapeutic index (CC50/EC50) [2]: ~1

O=c1c2ccc(Br)cc2sn1-c1ccccc1 [compound 3, 6-Bromo-2-phenylbenzo[d]isothiazol-3(2H)-one]
antiviral potency relative to ebsulfur/ebselen (times more potent) [2]: ~10 times
therapeutic index (CC50/EC50) [2]: ~1

CC(O)CO.N[C@@H](C(=O)N[C@@H]1C(=O)N2C(C(=O)O)=C(CSc3cn[nH]n3)CS[C@H]12)c1ccc(O)cc1 [Seapuron]
NS3h (% I): percent inhibition of NS3h binding to Cy5-dT15 (HCV NS3h): 22%
SSB binding inhibition relative to NS3h binding inhibition (E. coli SSB): 3–4 times
SSB (% I): percent inhibition of SSB binding to Cy5-dT15 (E. coli SSB): 56%
HCV (% I): percent inhibition of HCV replication in cells [1]: <0%

CS(=O)(=O)Nc1ccc(Cc2noc(-c3ccc4[nH]cc(CCN)c4c3)n2)cc1.O [L 694247]
NS3h (% I): percent inhibition of NS3h binding to Cy5-dT15 (HCV NS3h): 3%
SSB (% I): percent inhibition of SSB binding to Cy5-dT15 (E. coli SSB): 37%
HCV (% I): percent inhibition of HCV replication in cells [1]: <0%

C=CC1=C(C(=O)O)N2C(=O)[C@@H](NC(=O)C(=NOCC(=O)O)c3csc(N)n3)[C@H]2SC1.O [HMS2052E19]
NS3h (% I): percent inhibition of NS3h binding to Cy5-dT15 (HCV NS3h): 28%
SSB binding inhibition relative to NS3h binding inhibition (E. coli SSB): 3–4 times
SSB (% I): percent inhibition of SSB binding to Cy5-dT15 (E. coli SSB): 95%
HCV (% I): percent inhibition of HCV replication in cells [1]: <0%

B1: Cy5-rU15 (ssRNA)
RNA: UUUUUUUUUUUUUUU
binding result (SSB): binds
binding result (NS3h_1b(con1) [3]): binds

B2: Cy5-dT20 (ssDNA)
DNA: TTTTTTTTTTTTTTTTTTTT
binding signal (NS3h_2a(JFH1)): ~2 Ka relative to NS3h_1b(con1)
binding signal (NS3h_1b(con1) [4]): 1 Ka relative to NS3h_1b(con1)

B3: Cy5-dT15 (ssDNA)
DNA: TTTTTTTTTTTTTTT
binding result (SSB): binds
binding result (NS3h_1b(con1) [5]): binds
